The values below come from ChEMBL document CHEMBL5113523, “Discovery of Cyclic Peptide Inhibitors Targeting PD-L1 for Cancer Immunotherapy” (J Med Chem, 2022).

Activity calls are given as the source filed them. The calls are words filed in the database; no cut-off is given here. Bridge positions count the residues as written; N and C are the ends. Peptide text beside a SMILES is read from it.

For data set [1], the target named is Programmed cell death protein 1/Programmed cell death 1 ligand 1 (Mus musculus, UniProt Q9EP73). Nature of the data set: Inhibition of mouse recombinant PD-1/PD-L1 interaction preincubated with compound for 2 hrs followed by PD-1 protein addition and measured after 1.5 hrs by inhibitor screening ELISA assay pair kit method. The data set is classed as protein-complex assay. A digest of the protocol:
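Plate-based ELISA. Mouse PD-L1 (100 ng) coated for 16 h at 4 °C, then blocked with 2% BSA for 1.5 h at 37 °C. Peptide added for 2 h at 37 °C, then biotinylated mouse PD-1 for 1.5 h. Detection with streptavidin-HRP and chromogenic substrate, stopped with 2N H2SO4; OD450 referenced to OD540. IC50 determined; mean ± SD, n = 3.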

Data set [2] has as its target Programmed cell death 1 ligand 1 (Homo sapiens) (UniProt Q9NZQ7). Put plainly: Binding affinity to PD-L1 overexpressing in human MDA-MB-231 cells at 25 to 100 nM incubated for 1 hr by flow cytometry analysis. The data set is classed as cell-based. Conditions: dose 25-100 nM. A digest of the protocol: (§1)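 Cells detached with enzyme-free dissociation buffer, suspended in PBS at 1×10^6 cells/mL, incubated with Cy5-labelled peptide at various concentrations for 1 h at 37 °C under slow rotation. Cells spun at 300g for 10 min, washed, resuspended in PBS and read by flow cytometry. PD-L1 knockout MDA-MB-231 served as the negative cell line. Mean ± SD, n = 3.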
(In general: A flow cytometer gives signals particle by particle.)

For data set [3] the target is unchanged. Nature of the data set: Binding affinity to PD-L1 overexpressing in human DU-145 cells at 25 to 100 nM incubated for 1 hr by flow cytometry analysis. It is filed as cell-based. Conditions: dose 25-100 nM. An outline of the steps:
as §1

Data set [4] has the same target. Put plainly: Binding affinity to PD-L1 deficient in human MCF7 cells at 25 to 100 nM incubated for 1 hr by flow cytometry analysis. The conditions noted are these: dose 25-100 nM. It is filed as cell-based.
Data set [5] is described as follows: Production against apoptosis in human PBMC cells cocultured with DU-145 cells assessed as reduction in apoptosis of T cells at 10 uM measured after 24 hrs by annexin V-FITC/PI staining based FACScalibur flow cytometry (reference value: 24.5%). It is filed as functional. More on the design: scale not given: the % may be the effect or the level left.
Data set [6] in a line: Production against apoptosis in human PBMC cells cocultured with DU-145 cells assessed as increase in IFNgamma level in CD8+ T cell at 10 uM measured after 24 hrs by FACScalibur flow cytometry (reference value: 1.3%). The data set is classed as functional.
Data set [7] in a line: Production against apoptosis in human PBMC cells cocultured with DU-145 cells assessed as increase in IFNgamma level in CD4+ T cell at 10 uM measured after 24 hrs by FACScalibur flow cytometry (reference value: 1.3%). It is filed as functional.
Data set [8] in a line: Stability of the compound in human serum assessed as drug degradation measured after 3 hrs by LC-MS/MS analysis. The data set is classed as ADME, cell-free. A digest of the protocol: (§2)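 Peptide incubated in 50% human serum at 37 °C. Aliquots taken at set time points up to 3 h and the intact peptide quantified by LC-MS/MS. Mean ± SD, n = 3.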
In data set [9] the test system is CT26. Put plainly: Antitumor activity against mouse CT26 cells implanted in BALB/c mouse syngeneic model assessed as tumor growth inhibition at 0.5 mg/kg, ip administered daily starting from day 10 post inoculation and measured on day 18 (reference value: 0%). It is filed as functional. Conditions: CT26, 216 h, time 9 day, read-out: TGI. A digest of the protocol:
(§3)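 Balb/c mice (4 male + 4 female per group) implanted subcutaneously in right flank with ~1×10^6 CT26 cells; treatment began when tumors reached 200-250 mm3. Daily intraperitoneal dosing days 10–18, saline vehicle control group. Caliper volume = 1/2 × length × width2. TGI (%) = [1 − RTV treated/RTV control] × 100, RTV = day-18 volume / day-10 volume.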

Data set [10] is described as follows: Toxicity in BALB/c syngenic mouse bearing CT26 cells assessed as improvement in animal survival at 0.5 mg/kg, ip administered daily starting from day 10 post inoculation and measured on day 18. It is filed as organism-based. The conditions noted are these: in vivo, 216 h, time 9 day. A digest of the protocol:
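Male and female Balb/c mice (4 of each per group) with about 1×10^6 CT26 cells implanted subcutaneously in the right flank. Grouped when tumours reached 200-250 mm3. Dosed 0.5 mg/kg i.p. daily from day 10 to day 18; saline i.p. as negative control. Caliper volume = 1/2 × length × width². Survival curves recorded.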

Data set [11] addresses T1, Programmed cell death protein 1/Programmed cell death 1 ligand 1 (Homo sapiens, UniProt Q9NZQ7). Nature of the data set: Inhibition of human recombinant PD-1/PD-L1 interaction preincubated with compound for 2 hrs followed by PD-1 protein addition and measured after 1.5 hrs by inhibitor screening ELISA assay pair kit method. It is filed as protein-complex assay. A digest of the protocol: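 Plates coated with 100 ng recombinant human PD-L1 at 4°C for 16 h, washed with PBS pH 7.2-7.4, then blocked with 2% BSA for 1.5 h at 37°C. Peptides added at set concentrations for 2 h at 37°C, then biotinylated PD-1 for 1.5 h. Detection with streptavidin-HRP and chromogenic substrate, stopped with 2N H2SO4. A450 referenced to 540 nm. Mean ± SD, n = 3.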

The target of data set [12] is T1, Programmed cell death protein 1/Programmed cell death 1 ligand 1. Nature of the data set: Inhibition of human PD-1/PD-L1 interaction by surface plasmon resonance analysis. It is filed as protein-complex assay. An outline of the steps: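 Competitive SPR with PD-1 immobilised on the chip. Various peptide concentrations were preincubated with human PD-L1 in running buffer, then injected. PD-L1 alone was injected as the control. Blocking was taken from the drop in SPR response relative to that control. Mean ± SD, n = 3.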
On the technique in general: Surface plasmon resonance follows binding to a sensor surface in real time, without labels.

Data set [13] in a line: Stability of the compound in 50% human serum assessed as half life measured upto 200 mins by LC-MS/MS analysis. The data set is classed as ADME, cell-free. An outline of the steps:
as §2

Data set [14] concerns CT26. Put plainly: Antitumor activity against mouse CT26 cells implanted in BALB/c mouse syngeneic model at 0.5 mg/kg, ip administered daily starting from day 10 post inoculation and measured on day 18. It is filed as functional, organism-based. The conditions noted are these: time 9.0 day. A digest of the protocol: as §3
The species named for the next data set is Homo sapiens. Put plainly: Antiproliferative activity against human DU-145 cells cocultured with PBMC cells at 10 uM incubated for 24 hrs by CellTiter-Glo luminescent cell viability assay. The data set is classed as functional, cell-based. Background: Cellular ATP, detected with luciferase, serves as a proxy for viable cell number.
A short description of data set [15]: Stability of the compound in human serum assessed as compound remaining measured after 3 hrs by LC-MS/MS analysis relative to control. The data set is classed as ADME, cell-free. The conditions noted are these: read-out: Stability. An outline of the steps:
as §2

By IC50 is commonly meant the concentration needed to halve the response being measured. For orientation: half-life means the time in which the quantity being followed falls by half.

Programmed cell death 1 ligand 1 (Homo sapiens), sequence (Q9NZQ7 whole entry): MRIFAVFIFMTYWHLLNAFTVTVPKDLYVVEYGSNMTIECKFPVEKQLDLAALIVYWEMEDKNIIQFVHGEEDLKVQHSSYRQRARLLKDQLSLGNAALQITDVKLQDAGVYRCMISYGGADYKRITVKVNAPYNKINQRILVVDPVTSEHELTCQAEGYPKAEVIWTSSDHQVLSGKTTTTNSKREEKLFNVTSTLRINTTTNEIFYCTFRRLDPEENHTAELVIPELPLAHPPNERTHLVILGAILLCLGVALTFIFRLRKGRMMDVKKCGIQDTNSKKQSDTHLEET
Programmed cell death protein 1/Programmed cell death 1 ligand 1 (Mus musculus, UniProt Q9EP73), sequence (Q9EP73 whole entry): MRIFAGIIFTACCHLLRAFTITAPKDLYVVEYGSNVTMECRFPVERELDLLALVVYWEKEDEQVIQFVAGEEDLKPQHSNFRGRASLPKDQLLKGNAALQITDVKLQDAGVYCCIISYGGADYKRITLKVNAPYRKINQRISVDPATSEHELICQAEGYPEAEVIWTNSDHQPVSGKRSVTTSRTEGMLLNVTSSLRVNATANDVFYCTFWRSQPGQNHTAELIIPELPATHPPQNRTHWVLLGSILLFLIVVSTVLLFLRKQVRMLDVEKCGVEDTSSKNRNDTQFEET
Programmed cell death protein 1/Programmed cell death 1 ligand 1 (Mus musculus, UniProt Q9EP73), sequence (Q02242 whole entry, further chain): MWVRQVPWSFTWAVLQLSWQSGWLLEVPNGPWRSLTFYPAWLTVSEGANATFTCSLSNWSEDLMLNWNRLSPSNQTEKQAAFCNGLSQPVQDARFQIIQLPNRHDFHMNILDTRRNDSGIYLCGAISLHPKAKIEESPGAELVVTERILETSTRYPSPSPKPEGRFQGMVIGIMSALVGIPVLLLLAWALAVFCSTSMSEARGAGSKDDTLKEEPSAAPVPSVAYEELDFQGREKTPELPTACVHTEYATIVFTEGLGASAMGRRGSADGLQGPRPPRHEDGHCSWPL
T1 sequence (Q15116 whole entry): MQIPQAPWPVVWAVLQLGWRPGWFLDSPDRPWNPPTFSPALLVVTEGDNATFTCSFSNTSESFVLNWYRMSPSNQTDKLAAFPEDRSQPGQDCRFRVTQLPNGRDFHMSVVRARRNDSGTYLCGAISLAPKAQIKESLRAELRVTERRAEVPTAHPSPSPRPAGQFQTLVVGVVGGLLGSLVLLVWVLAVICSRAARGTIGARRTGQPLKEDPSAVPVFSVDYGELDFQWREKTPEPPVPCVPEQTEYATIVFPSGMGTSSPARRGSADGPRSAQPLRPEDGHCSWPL
T1 sequence (Q9NZQ7 whole entry): as the sequence (Q9NZQ7 whole entry) above

Turning to H-WHRSYYTWNLNT-OH, in data set [1], the IC50 is 4280 nM. Also, the result in data set [2], in [3] and in data set [4] was Active. Also, the Activity is recorded as 14.5% in data set [5], 1.4% in data set [6], 1.5% in data set [7] and “Non-Toxic” in data set [10]. In addition, in [8], the Drug degradation entry is given as “Active”. Besides, the inhibition in vivo at 0.5 mg/kg in the data set with CT26 [9] was 16.3%.

Turning to `CC(=O)N[C@H]1CSSC[C@@H](C(N)=O)NC(=O)[C@H](CC(N)=O)NC(=O)[C@H](CC(C)C)NC(=O)[C@H](CC(N)=O)NC(=O)[C@H](Cc2c[nH]c3ccccc23)NC(=O)[C@H]([C@@H](C)O)NC(=O)[C@H](Cc2ccc(O)cc2)NC(=O)[C@H](Cc2ccc(O)cc2)NC(=O)[C@H](CO)NC(=O)[C@H](CCCNC(=N)N)NC(=O)[C@H](Cc2c[nH]cn2)NC1=O` (Ac-CHRSYYTWNLNC-NH2; disulfide 1-12), the results for the IC50 in data set [11], in data set [1] and in [12] were 180 nM, 552 nM and 119 nM, respectively. The result (in [2]; in data set [3]; in data set [4]; with CT26 [14]; in the data set listed under Homo sapiens) was Active. For the same compound, the Activity in data set [5] is 12.2%; in data set [6], 1.7%; in data set [7], 1.5%; in data set [10] it was “Toxic”. For the same compound, the half-life in data set [13] came to 38.1 min. For the same compound, the inhibition in vivo at 0.5 mg/kg in the data set on CT26 [9] is 60.6%.

As to `CC(=O)N[C@H]1CSSC[C@@H](C(=O)N[C@@H](Cc2c[nH]c3ccccc23)C(=O)N[C@@H](CC(N)=O)C(=O)N[C@@H](CC(C)C)C(=O)N[C@@H](CC(N)=O)C(=O)N[C@H](C(N)=O)[C@@H](C)O)NC(=O)[C@H](Cc2ccc(O)cc2)NC(=O)[C@H](Cc2ccc(O)cc2)NC(=O)[C@H](CO)NC(=O)[C@H](CCCNC(=N)N)NC(=O)[C@H](Cc2c[nH]cn2)NC1=O` (Ac-CHRSYYCWNLNT-NH2; disulfide 1-7), the values for the IC50 in data set [11], in data set [1] and in data set [12] were 440 nM, 464 nM and 143 nM, respectively. For the same compound, the outcome (in [2]; in [3]; in data set [4]; in the data set on CT26 [14]; in the data set listed under Homo sapiens) was Active. In addition, the Activity is listed as 10.6% in [5], 1.5% in data set [6], 1.3% in data set [7] and “Toxic” in data set [10]. Besides, in [13], the half-life stood at 70.8 min. The remaining at 3 h in data set [15] worked out at 25%. Moreover, the inhibition in vivo at 0.5 mg/kg with CT26 [9] is 33%.
